# From ChEMBL document CHEMBL2331081, “Fragment-based drug design and identification of HJC0123, a novel orally bioavailable STAT3 inhibitor for cancer therapy” (Eur J Med Chem, 2013)
# pIC50: −log10 of the molar value. Active and inactive are the calls of the source. No cut-off for these calls is given here.
# How the values were obtained:
# MCF7 = test: CYtotoxicity against ER-positive human MCF7 cells by MTS assay; assay type: functional, cell-based
# How it was run: (§1)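 Cells seeded at 2×10^3/well, exposed to DMSO or 0.01, 0.1, 1, 5, 10 and 100 μM compound for 72 h. MTS reagent added, then OD at 550 nm read after 1 h at 37 °C. Quadruplicate wells per concentration.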
# PANC-1 = test: CYtotoxicity against human PANC1 cells by MTS assay; assay type: functional, cell-based; how it was run: as §1
# ASPC1 = test: CYtotoxicity against human AsPC1 cells by MTS assay; assay type: functional, cell-based; how it was run: as §1
# MDA-MB-231 [1] = test: CYtotoxicity against ER-negative human MDA-MB-231 cells by MTS assay; assay type: functional, cell-based; how it was run: as §1
# MDA-MB-231 [2] = test: Antitumor activity against human MDA-MB-231 cells xenografted in immunodeficient nude mouse assessed as reduction in tumor volume at 50 mg/kg, po administered 5 days a week; assay type: functional, organism-based; parameters: dose 50 mg/kg
# How it was run: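 Female nude mice aged 4–6 weeks were used, housed in a barrier unit. Each mouse received 2.5×10^6 fresh MDA-MB-231 cells in 100 µL PBS into the 3rd mammary fat pad (orthotopic). Mice were randomized into 2 groups of 6–7. Oral dosing or vehicle (50% DMSO/50% PEG) started once tumors reached 200 mm³. Tumor volume measured daily, calculated as 0.5×L×W².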
# MDA-MB-231 [3] = test: Cell cycle arrest in human MDA-MB-231 cells assessed as accumulation at S phase after 24 hrs by flow cytometry; assay type: functional, cell-based
# MDA-MB-231 [4] = test: Cell cycle arrest in human MDA-MB-231 cells assessed as accumulation at S phase at 5 uM after 24 hrs by flow cytometry (reference value: 16.7 %); assay type: functional
# MDA-MB-231 [5] = test: Cell cycle arrest in human MDA-MB-231 cells assessed as accumulation at G0/G1 phase at 5 uM after 24 hrs by flow cytometry (reference value: 53.6 %); assay type: functional
# MDA-MB-231 [6] = test: Cell cycle arrest in human MDA-MB-231 cells assessed as accumulation at G2/M phase at 2.5 uM after 24 hrs by flow cytometry (reference value: 25.1 %); assay type: functional
# MDA-MB-231 [7] = test: Cell cycle arrest in human MDA-MB-231 cells assessed as accumulation at S phase at 2.5 uM after 24 hrs by flow cytometry (reference value: 16.7 %); assay type: functional
# MDA-MB-231 [8] = test: Cell cycle arrest in human MDA-MB-231 cells assessed as accumulation at G0/G1 phase at 2.5 uM after 24 hrs by flow cytometry (reference value: 53.6 %); assay type: functional
# MDA-MB-231 [9] = test: Cell cycle arrest in human MDA-MB-231 cells assessed as accumulation at G2/M phase at 1 uM after 24 hrs by flow cytometry (reference value: 25.1 %); assay type: functional
# MDA-MB-231 [10] = test: Cell cycle arrest in human MDA-MB-231 cells assessed as accumulation at S phase at 1 uM after 24 hrs by flow cytometry (reference value: 16.7 %); assay type: functional
# MDA-MB-231 [11] = test: Cell cycle arrest in human MDA-MB-231 cells assessed as accumulation at G2/M phase at 5 uM after 24 hrs by flow cytometry (reference value: 25.1 %); assay type: functional
# MDA-MB-231 [12] = test: Cell cycle arrest in human MDA-MB-231 cells assessed as accumulation at G0/G1 phase at 1 uM after 24 hrs by flow cytometry (reference value: 53.6 %); assay type: functional
# MDA-MB-231 [13] = test: Induction of apoptosis in human MDA-MB-231 cells assessed as dead cells at 5 uM after 48 hrs by annexin V-based flow cytometry (reference value: 0.24 %); assay type: functional
# MDA-MB-231 [14] = test: Induction of apoptosis in human MDA-MB-231 cells assessed as late apoptotic cells at 5 uM after 48 hrs by annexin V-based flow cytometry (reference value: 4.98 %); assay type: functional
# MDA-MB-231 [15] = test: Induction of apoptosis in human MDA-MB-231 cells assessed as early apoptotic cells at 5 uM after 48 hrs by annexin V-based flow cytometry (reference value: 4.16 %); assay type: functional
# MDA-MB-231 [16] = test: Induction of apoptosis in human MDA-MB-231 cells assessed as viable cells at 5 uM after 48 hrs by annexin V-based flow cytometry (reference value: 90.62 %); assay type: functional; conditions: MDA-MB-231, 48 h, read-out: Activity
# MDA-MB-231 [17] = test: Induction of apoptosis in human MDA-MB-231 cells assessed as dead cells at 2.5 uM after 48 hrs by annexin V-based flow cytometry (reference value: 0.24 %); assay type: functional
# MDA-MB-231 [18] = test: Induction of apoptosis in human MDA-MB-231 cells assessed as late apoptotic cells at 2.5 uM after 48 hrs by annexin V-based flow cytometry (reference value: 4.98 %); assay type: functional
# MDA-MB-231 [19] = test: Induction of apoptosis in human MDA-MB-231 cells assessed as early apoptotic cells at 2.5 uM after 48 hrs by annexin V-based flow cytometry (reference value: 4.16 %); assay type: functional
# MDA-MB-231 [20] = test: Induction of apoptosis in human MDA-MB-231 cells assessed as viable cells at 2.5 uM after 48 hrs by annexin V-based flow cytometry (reference value: 90.62 %); assay type: functional; conditions: MDA-MB-231, 48 h, read-out: Activity
# MDA-MB-231 [21] = test: Induction of apoptosis in human MDA-MB-231 cells assessed as dead cells at 1 uM after 48 hrs by annexin V-based flow cytometry (reference value: 0.24 %); assay type: functional
# MDA-MB-231 [22] = test: Induction of apoptosis in human MDA-MB-231 cells assessed as late apoptotic cells at 1 uM after 48 hrs by annexin V-based flow cytometry (reference value: 4.98 %); assay type: functional
# MDA-MB-231 [23] = test: Induction of apoptosis in human MDA-MB-231 cells assessed as early apoptotic cells at 1 uM after 48 hrs by annexin V-based flow cytometry (reference value: 4.16 %); assay type: functional
# MDA-MB-231 [24] = test: Induction of apoptosis in human MDA-MB-231 cells assessed as viable cells at 1 uM after 48 hrs by annexin V-based flow cytometry (reference value: 90.62 %); assay type: functional; conditions: MDA-MB-231, 48 h, read-out: Activity
# MDA-MB-231 [25] = test: Induction of apoptosis in human MDA-MB-231 cells assessed as caspase-3 cleavage at 5 uM after 24 to 48 hrs by Western blot analysis; assay type: functional, cell-based
# How it was run: (§2)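 Whole-cell lysates of treated MDA-MB-231 cells; 40 µg protein per lane run on 10% SDS-PAGE and transferred to nitrocellulose. Blocked in 5% milk/1% Tween 20 in TBS. Probed for pSTAT3-Y705 (1:3000), STAT3 (1:2000) and cleaved caspase-3 (1:2000), with β-actin as loading reference. Secondary antibody at 1:4000, ECL detection.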
# [26] = biological target: Signal transducer and activator of transcription 3 (Homo sapiens) (UniProt P40763); test: Inhibition of total STAT3 protein expression in human MDA-MB-231 cells at 5 uM after 24 hrs by Western blot analysis; assay type: cell-based; how it was run: as §2
# [27] = biological target: Signal transducer and activator of transcription 3 (Homo sapiens) (UniProt P40763); test: Inhibition of total STAT3 protein expression in human MDA-MB-231 cells at 5 uM after 48 hrs by Western blot analysis; assay type: cell-based; how it was run: as §2
# [28] = biological target: Signal transducer and activator of transcription 3 (Homo sapiens) (UniProt P40763); test: Inhibition of STAT3 phosphorylation at Tyr-705 in human MDA-MB-231 cells at 5 uM after 48 hrs by Western blot analysis; assay type: cell-based; how it was run: as §2
# [29] = biological target: Signal transducer and activator of transcription 3 (Homo sapiens) (UniProt P40763); test: Inhibition of STAT3 phosphorylation at Tyr-705 in human MDA-MB-231 cells at 5 uM after 24 hrs by Western blot analysis; assay type: cell-based; how it was run: as §2
# [30] = biological target: Signal transducer and activator of transcription 3 (Homo sapiens) (UniProt P40763); test: Inhibition of STAT3 promoter activity in human MDA-MB-231 cells at 5 uM after 24 hrs by luciferase reporter gene assay relative to control; assay type: cell-based
# How it was run: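 MDA-MB-231 cells seeded at 5×10^4/well in RPMI-1640 with 10% FBS and were transiently transfected 4 h after plating. Each well received 0.5 μg DNA: pSTAT3-Luc (95%) and renilla control vector (5%). Compound was added 5 h post-transfection for 24 h. Read-out is dual luciferase, as firefly/renilla ratio relative to DMSO control. Triplicate wells; representative of ≥3 independent experiments.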
# MDA-MB-231 [31] = test: Antiproliferative activity against human MDA-MB-231 cells assessed as change in cell morphology after 48 hrs by light microscopy; assay type: functional, cell-based
# Mus musculus = test: Toxicity in human MDA-MB-231 cells xenografted immunodeficient nude mouse assessed as change in body weight at 50 mg/kg, po; conditions: in vivo
# Sequence of Signal transducer and activator of transcription 3 (Homo sapiens) (P40763 whole entry): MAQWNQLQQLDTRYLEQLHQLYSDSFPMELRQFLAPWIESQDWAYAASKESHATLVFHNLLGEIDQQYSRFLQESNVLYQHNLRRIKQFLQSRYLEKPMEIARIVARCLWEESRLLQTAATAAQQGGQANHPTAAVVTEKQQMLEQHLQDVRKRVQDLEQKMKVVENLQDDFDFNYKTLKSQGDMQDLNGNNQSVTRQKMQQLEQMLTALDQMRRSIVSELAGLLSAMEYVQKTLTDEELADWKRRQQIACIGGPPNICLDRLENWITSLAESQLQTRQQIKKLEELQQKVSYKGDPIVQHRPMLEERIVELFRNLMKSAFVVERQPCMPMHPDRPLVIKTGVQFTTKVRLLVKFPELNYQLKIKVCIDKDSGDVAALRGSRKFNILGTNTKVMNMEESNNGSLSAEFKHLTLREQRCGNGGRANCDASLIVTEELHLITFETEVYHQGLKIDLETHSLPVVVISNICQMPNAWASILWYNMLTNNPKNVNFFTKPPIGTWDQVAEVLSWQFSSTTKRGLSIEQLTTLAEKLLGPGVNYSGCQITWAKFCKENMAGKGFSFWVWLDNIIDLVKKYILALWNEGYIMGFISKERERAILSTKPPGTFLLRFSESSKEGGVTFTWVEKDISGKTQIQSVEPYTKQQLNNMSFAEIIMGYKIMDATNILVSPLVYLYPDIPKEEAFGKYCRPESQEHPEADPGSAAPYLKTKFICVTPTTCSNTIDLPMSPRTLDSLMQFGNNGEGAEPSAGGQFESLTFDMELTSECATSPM
structure (smiles),measurement,setting,value
N#C/C(=C\c1cccc(Br)n1)C(=O)Nc1ccc2c(c1)S(=O)(=O)C=C2,pIC50,MCF7,5.48
same,pIC50,PANC-1,5.79
same,pIC50,ASPC1,5.81
same,pIC50,MDA-MB-231 [1],5.82
O=C(Nc1ccc2c(c1)S(=O)(=O)C=C2)c1c2ccccc2nc2ccccc12,pIC50,MCF7,< 5.00
same,pIC50,PANC-1,< 5.00
same,pIC50,ASPC1,< 5.00
same,pIC50,MDA-MB-231 [1],< 5.00
C[C@H](NC(=O)c1cc(-c2ccccc2)nc2ccccc12)c1ccccc1,pIC50,MCF7,5.65
same,pIC50,PANC-1,< 5.00
same,pIC50,ASPC1,< 5.00
same,pIC50,MDA-MB-231 [1],4.07
O=C(Nc1ccc2c(c1)S(=O)(=O)C=C2)c1ccnc2ccccc12,pIC50,MCF7,5.53
same,pIC50,PANC-1,5.10
same,pIC50,ASPC1,5.16
same,pIC50,MDA-MB-231 [1],5.21
N#CCC(=O)Nc1ccc2c(c1)S(=O)(=O)C=C2,pIC50,MCF7,< 5.00
same,pIC50,MDA-MB-231 [1],< 5.00
C[C@H](NC(=O)c1cc(Cl)ccc1O)c1ccccc1,pIC50,MCF7,6.05
same,pIC50,PANC-1,5.07
same,pIC50,ASPC1,5.12
same,pIC50,MDA-MB-231 [1],5.05
O=C(Nc1ccc2c(c1)S(=O)(=O)C=C2)c1cc(-c2ccccc2)nc2ccccc12,pIC50,MCF7,7.00
same,Activity,MDA-MB-231 [2],Active
same,Activity,MDA-MB-231 [3],Dose-dependent effect
same,Activity,MDA-MB-231 [4],26.2%
same,Activity,MDA-MB-231 [5],34.1%
same,Activity,MDA-MB-231 [6],27.5%
same,Activity,MDA-MB-231 [7],21.9%
same,Activity,MDA-MB-231 [8],43.7%
same,Activity,MDA-MB-231 [9],27.6%
same,Activity,MDA-MB-231 [10],16.5%
same,Activity,MDA-MB-231 [11],25.8%
same,Activity,MDA-MB-231 [12],51.5%
same,Activity,MDA-MB-231 [13],0.14%
same,Activity,MDA-MB-231 [14],14.21%
same,Activity,MDA-MB-231 [15],66.12%
same,viability at 5 µM,MDA-MB-231 [16],19.5%
same,Activity,MDA-MB-231 [17],0.32%
same,Activity,MDA-MB-231 [18],13.32%
same,Activity,MDA-MB-231 [19],28.53%
same,viability at 2.5 µM,MDA-MB-231 [20],57.8%
same,Activity,MDA-MB-231 [21],0.67%
same,Activity,MDA-MB-231 [22],9.26%
same,Activity,MDA-MB-231 [23],9.31%
same,viability at 1 µM,MDA-MB-231 [24],80.8%
same,Activity,MDA-MB-231 [25],Active
same,inhibition,[26],Active
same,inhibition,[27],Active
same,inhibition,[28],Active
same,inhibition,[29],Active
same,inhibition,[30],65%
same,Activity,MDA-MB-231 [31],Dose-dependent effect
same,pIC50,PANC-1,6.59
same,pIC50,ASPC1,5.90
same,pIC50,MDA-MB-231 [1],6.54
same,Activity,Mus musculus,Non-toxic
O=C(Nc1ccc2c(c1)S(=O)(=O)C=C2)c1cc(Cl)ccc1O,pIC50,MCF7,6.04
same,pIC50,PANC-1,5.63
same,pIC50,ASPC1,5.72
same,pIC50,MDA-MB-231 [1],5.79
O=C(Nc1ccc2c(c1)S(=O)(=O)C=C2)c1cc(-c2ccccc2)nc(-c2ccccc2)c1,pIC50,MCF7,6.19
same,pIC50,PANC-1,6.51
same,pIC50,ASPC1,6.92
same,pIC50,MDA-MB-231 [1],6.35
O=C(Nc1ccc2c(c1)S(=O)(=O)C=C2)c1ccncc1,pIC50,MCF7,< 5.00
same,pIC50,MDA-MB-231 [1],< 5.00
O=C(Nc1ccc2c(c1)S(=O)(=O)C=C2)c1ccnc(-c2ccccc2)c1,pIC50,MCF7,5.42
same,pIC50,PANC-1,5.47
same,pIC50,ASPC1,5.89
same,pIC50,MDA-MB-231 [1],5.73
O=C(Nc1nnc(-c2ccco2)o1)c1cc(Cl)ccc1O,pIC50,MCF7,< 5.00
same,pIC50,PANC-1,< 5.00
same,pIC50,ASPC1,< 5.00
same,pIC50,MDA-MB-231 [1],< 5.00
